This is an account of results in ChEMBL document CHEMBL4330096, “Discovery of potent and selective 5-azaindazole inhibitors of leucine-rich repeat kinase 2 (LRRK2) - Part 1” (Bioorg Med Chem Lett, 2019).

A value given as a limit tells only on which side of the number the result lay.

The target in data set [1] is Leucine-rich repeat serine/threonine-protein kinase 2 (Homo sapiens, UniProt Q5S007, G2019S). In words: Inhibition of recombinant human GST-tagged LRRK2 G2019S mutant catalytic domain (970 to 2527 residues) expressed in baculovirus expression system by radiometric assay.
Data set [2] is described as follows: Stability in human liver microsomes assessed as compound turnover rate measured after 40 mins. To be noted: read-out: Drug metabolism. The class given is ADME, Microsome. In short, it runs like this: (§1)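 In vitro incubation of compound with liver microsomes: human (HLM) for 40 min, mouse (MLM) for 30 min. Reported as % turnover of parent compound.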
(In general: Liver microsomes are vesicles of endoplasmic reticulum, rich in cytochrome P450 enzymes.)

Data set [3] in a line: Stability in mouse liver microsomes assessed as compound turnover rate measured after 30 mins. The data set is classed as ADME, Microsome. The settings on record: read-out: Drug metabolism. In short, it runs like this: as §1
Data set [4] in a line: Lipophilicity, log D of the compound at pH 7.4. The class given is physicochemical. To be noted: buffer.
Data set [5] can be described thus: Ratio of drug level in mouse brain to plasma. The settings on record: read-out: BPR. In short, it runs like this: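 Mice; ratio based on total (not unbound) compound concentrations in brain versus plasma.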

Sequence of Leucine-rich repeat serine/threonine-protein kinase 2 (Q5S007 whole entry G2019S, the tested form may be a part): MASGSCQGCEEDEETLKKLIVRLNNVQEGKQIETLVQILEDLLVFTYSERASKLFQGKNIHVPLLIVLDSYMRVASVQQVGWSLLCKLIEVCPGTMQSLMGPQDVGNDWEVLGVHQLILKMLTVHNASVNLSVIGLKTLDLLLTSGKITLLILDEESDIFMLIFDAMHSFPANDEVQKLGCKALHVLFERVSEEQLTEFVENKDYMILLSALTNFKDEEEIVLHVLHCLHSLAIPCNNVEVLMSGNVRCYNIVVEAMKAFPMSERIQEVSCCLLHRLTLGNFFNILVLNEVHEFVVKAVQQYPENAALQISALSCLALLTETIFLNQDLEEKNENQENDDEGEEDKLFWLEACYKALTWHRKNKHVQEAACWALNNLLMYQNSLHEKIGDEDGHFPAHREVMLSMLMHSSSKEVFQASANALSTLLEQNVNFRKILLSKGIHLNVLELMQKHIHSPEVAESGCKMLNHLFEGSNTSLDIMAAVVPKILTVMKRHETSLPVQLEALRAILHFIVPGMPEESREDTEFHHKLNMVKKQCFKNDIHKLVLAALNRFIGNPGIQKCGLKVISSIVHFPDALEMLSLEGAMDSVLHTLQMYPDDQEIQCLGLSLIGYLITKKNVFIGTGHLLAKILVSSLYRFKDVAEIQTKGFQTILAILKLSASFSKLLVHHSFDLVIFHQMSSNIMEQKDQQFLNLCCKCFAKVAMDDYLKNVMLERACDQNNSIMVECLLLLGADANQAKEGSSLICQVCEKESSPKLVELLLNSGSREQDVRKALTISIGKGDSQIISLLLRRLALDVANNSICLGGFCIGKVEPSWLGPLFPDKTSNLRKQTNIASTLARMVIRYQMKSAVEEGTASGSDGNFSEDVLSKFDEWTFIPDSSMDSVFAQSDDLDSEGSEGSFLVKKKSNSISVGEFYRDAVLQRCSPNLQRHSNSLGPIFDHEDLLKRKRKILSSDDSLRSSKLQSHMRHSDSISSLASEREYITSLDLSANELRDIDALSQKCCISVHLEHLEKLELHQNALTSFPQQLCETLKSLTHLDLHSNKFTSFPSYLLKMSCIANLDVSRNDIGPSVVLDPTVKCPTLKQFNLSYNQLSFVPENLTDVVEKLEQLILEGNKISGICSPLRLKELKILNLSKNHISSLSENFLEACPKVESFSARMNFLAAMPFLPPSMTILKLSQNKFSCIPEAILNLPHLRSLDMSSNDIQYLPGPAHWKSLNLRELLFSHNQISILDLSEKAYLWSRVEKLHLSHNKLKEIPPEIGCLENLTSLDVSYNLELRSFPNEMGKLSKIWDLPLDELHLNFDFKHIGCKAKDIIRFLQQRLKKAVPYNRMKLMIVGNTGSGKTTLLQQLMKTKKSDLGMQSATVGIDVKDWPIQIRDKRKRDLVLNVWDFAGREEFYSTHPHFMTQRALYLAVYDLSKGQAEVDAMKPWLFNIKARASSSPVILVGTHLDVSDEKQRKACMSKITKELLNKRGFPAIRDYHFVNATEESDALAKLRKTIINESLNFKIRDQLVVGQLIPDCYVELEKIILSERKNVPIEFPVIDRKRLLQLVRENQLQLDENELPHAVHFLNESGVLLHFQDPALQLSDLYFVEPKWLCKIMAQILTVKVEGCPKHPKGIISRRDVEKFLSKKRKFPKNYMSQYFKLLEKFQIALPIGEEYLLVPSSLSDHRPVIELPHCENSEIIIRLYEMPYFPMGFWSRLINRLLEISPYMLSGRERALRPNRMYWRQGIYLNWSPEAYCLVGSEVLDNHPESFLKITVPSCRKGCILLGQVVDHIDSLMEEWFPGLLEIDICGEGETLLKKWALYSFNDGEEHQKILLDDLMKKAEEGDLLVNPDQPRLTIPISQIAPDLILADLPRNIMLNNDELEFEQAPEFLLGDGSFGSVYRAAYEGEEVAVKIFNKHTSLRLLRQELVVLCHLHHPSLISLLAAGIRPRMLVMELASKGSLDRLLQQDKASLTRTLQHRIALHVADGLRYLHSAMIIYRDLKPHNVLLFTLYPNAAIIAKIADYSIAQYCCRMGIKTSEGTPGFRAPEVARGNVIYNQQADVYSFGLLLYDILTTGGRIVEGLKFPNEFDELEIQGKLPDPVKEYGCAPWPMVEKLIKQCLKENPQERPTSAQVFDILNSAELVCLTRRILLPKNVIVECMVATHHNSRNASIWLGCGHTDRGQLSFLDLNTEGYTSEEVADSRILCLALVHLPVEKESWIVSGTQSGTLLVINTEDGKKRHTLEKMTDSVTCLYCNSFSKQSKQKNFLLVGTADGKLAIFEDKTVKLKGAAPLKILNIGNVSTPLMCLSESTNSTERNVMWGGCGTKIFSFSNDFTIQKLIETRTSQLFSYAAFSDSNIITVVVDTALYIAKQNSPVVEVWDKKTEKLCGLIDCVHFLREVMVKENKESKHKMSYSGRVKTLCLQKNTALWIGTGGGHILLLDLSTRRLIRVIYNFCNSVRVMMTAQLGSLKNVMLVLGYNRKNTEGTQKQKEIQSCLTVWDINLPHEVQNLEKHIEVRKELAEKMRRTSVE

Consider `Cc1c[nH]c2ccnc(NC3CCCCC3)c12`, for which the IC50 in data set [1] is more than 10000 nM.
For the compound `CCOc1nccc2[nH]nc(C)c12`, the IC50 in data set [1] is 440 nM.
For the compound `Cn1cc(-c2n[nH]c3ccnc(NC4CCCCC4)c23)cn1`, the IC50 in data set [1] worked out at 130 nM. Further, in data set [2], the metabolised at 40 min was found to be 21%. Besides, the metabolised at 0.5 h in data set [3] is 19%. In data set [4], this compound yielded a logD of 2.7.
As for `Cc1n[nH]c2ccnc(OC3CCCC3)c12`, in data set [1], the 50% inhibitory concentration (IC50) came to 86 nM. Further, the metabolised at 40 min in data set [2] worked out at 31%. Besides, the metabolised at 0.5 h in data set [3] came out at 42%.
On to `Cc1n[nH]c2ccnc(Nc3cnn(C)c3)c12`, for which the concentration for half-maximal inhibition (IC50) in data set [1] was 830 nM.
The same measure, in the same setting: the same measure for `Cc1n[nH]c2ccnc(NC3CC3)c12`: 4700 nM.
For the compound `Cc1n[nH]c2ccnc(OC3CCN(C)CC3)c12`, the IC50 in data set [1] came to 1900 nM.
`Cc1n[nH]c2ccnc(NC3CCOCC3)c12`: in data set [1], the IC50 was 190 nM. For the same compound, the metabolised at 40 min in data set [2] is 0%. In data set [3], the metabolised at 0.5 h turned out to be 4%. In addition, the Kp in data set [5] was found to be 1.6. The compound also returned a logD in data set [4] of 1.2.
Consider `Cc1nn(C)c2ccnc(NC3CCCCC3)c12`, for which the IC50 in data set [1] is more than 10000 nM.
Regarding `Cc1n[nH]c2ccnc(NC3CCCC3)c12`, the IC50 in data set [1] came out at 410 nM. The metabolised at 40 min in data set [2] was 2%. Further, the metabolised at 0.5 h in data set [3] was determined as 10%.
Turning to `CC(C)n1cc(-c2n[nH]c3ccnc(NC4CCCCC4)c23)cn1`, the IC50 in data set [1] came out at 110 nM. Moreover, in data set [2], the metabolised at 40 min is 23%. In addition, the metabolised at 0.5 h in data set [3] came out at 43%. In data set [4], this compound returned a logD of 3.2.
Take `Cc1n[nH]c2ccnc(O[C@@H]3CCOC3)c12`: the IC50 in data set [1] was 250 nM. In data set [2], the metabolised at 40 min worked out at 0%. In addition, the metabolised at 0.5 h in data set [3] was 13%.
For the compound `Cc1n[nH]c2ccnc(Nc3cccnc3)c12`, in data set [1], the IC50 is more than 10000 nM.
Same read-out and setting: the same measure for `CC(C)Cn1cc(-c2n[nH]c3ccnc(NC4CCOCC4)c23)cn1`: 410 nM.
As for `Cc1n[nH]c2ccnc(N3CCOCC3)c12`, in data set [1], the IC50 turned out to be 3000 nM.
Regarding `c1cc(-c2n[nH]c3ccnc(NC4CCOCC4)c23)cc(N2CCOCC2)n1`, the metabolised at 40 min in data set [2] was determined as 17%. Further, the metabolised at 0.5 h in data set [3] is 11%.
For `c1cc2[nH]nc(-c3cnn(C4CCCC4)c3)c2c(NC2CCOCC2)n1`, the half-maximal inhibitory concentration (IC50) in data set [1] turned out to be 170 nM.
Turning to `Cc1n[nH]c2ccnc(OC3CCC3)c12`, the IC50 in data set [1] amounted to 170 nM. In addition, in data set [2], the metabolised at 40 min worked out at 22%. Moreover, the metabolised at 0.5 h in data set [3] was found to be 41%.
On to `CC[C@H](C)Nc1nccc2[nH]nc(C)c12`, for which, in data set [1], the IC50 came to 300 nM. Further, in data set [2], the metabolised at 40 min is 6%. Also, in data set [3], the metabolised at 0.5 h is 9%.
`Cc1n[nH]c2ccnc(NCC3CC3)c12`: in data set [1], the IC50 worked out at 2400 nM.
For `Cc1ccc(Nc2nccc3[nH]nc(C)c23)cc1`, the IC50 in data set [1] is 97 nM. Also, the metabolised at 40 min in data set [2] was 13%. Further, the metabolised at 0.5 h in data set [3] was 28%.
With `Cc1n[nH]c2ccnc(NC3CCC3)c12`, the IC50 in data set [1] amounted to 530 nM.
Regarding `Cc1n[nH]c2ccnc(NCc3ccc(Cl)cc3)c12`, the IC50 in data set [1] was 4900 nM.
Consider `Cc1noc2ccnc(NC3CCCCC3)c12`, for which the IC50 in data set [1] was more than 10000 nM.
For the compound `Cc1n[nH]c2ccnc(Nc3ccc(Cl)cc3)c12`, in data set [1], the IC50 amounted to 390 nM.
As to `Cc1n[nH]c2ccnc(NC(C)C)c12`, the IC50 in data set [1] came to 880 nM.
For `Cc1n[nH]c2ccnc(N(C)C3CCCCC3)c12`, the IC50 in data set [1] is 1600 nM.
On the same count and under the same terms, to `Cc1n[nH]c2cncc(NC3CCCCC3)c12` belongs 770 nM.
In the case of `Cc1n[nH]c2ccnc(OC(C)C)c12`, in data set [1], the IC50 amounted to 68 nM. Besides, the metabolised at 40 min in data set [2] stood at 2%. The metabolised at 0.5 h in data set [3] turned out to be 24%.
As for `CC(C)n1cc(-c2n[nH]c3ccnc(OC4CCCCC4)c23)cn1`, the IC50 in data set [1] was found to be 2 nM. Moreover, the metabolised at 40 min in data set [2] came to 36%. Further, in data set [3], the metabolised at 0.5 h came to 66%. Also, the logD in data set [4] turned out to be 3.7.
Take `c1cc2[nH]nc(-c3cnn(C4CCCC4)c3)c2c(OC2CCOCC2)n1`: the IC50 in data set [1] was 4 nM.
In the case of `CC(C)Cn1cc(-c2n[nH]c3ccnc(OC4CCOCC4)c23)cn1`, the IC50 in data set [1] worked out at 15 nM.

The term IC50 denotes the concentration that gives 50% inhibition. In general, logD refers to lipophilicity at a set pH, counting ionised and neutral species. A low value points to a more hydrophilic compound.
